Data as given in PubChem BioAssay.
The source made the active and inactive calls.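 The calls were made as follows: active = growth inhibition above a set limit, 3 SD over mean compound inhibition, in both replicates (cut at about 43% in these data); inconclusive = above the limit in only one replicate; inactive = at or below the limit in both replicates.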

Experiment: S. cerevisiae growth inhibition in restrictive medium, OD615, pilot screen, restrictive growth control, yeast lifespan reduction project (AID 706);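 also: modified DeaD lifespan yeast strain shifted to restrictive glucose medium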
Details: OD615, 48 h, at 10 µM, stronger effect = higher value
Summary of the method: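 System: Engineered S. cerevisiae DeaD strain | Buffer or medium: Glucose-based CSMM-D restrictive medium | Schedule: 4 h pre-incubation, 48 h exposure at 30 °C | Technique: Optical density at 615 nm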

Growth inhibition, active:
COc1ccc(NC(=O)C2CCCN2S(=O)(=O)c2cccc3cccnc23)c(OC)c1 (centres undefined) 95.7%

Growth inhibition, inactive:
O=C(c1ccc2nc(N3CCCCC3)sc2c1)N1CCN(c2ccccn2)CC1 -0.825%
CC(C)CCNC(=O)Cn1c(NCCC(C)C)nc2c1c(=O)n(C)c(=O)n2C -0.68%
CC(=O)NC(C)c1nc2ccccc2n1C(C)C (centres undefined) -15.8%
NC(=O)CSc1cn(CCNC(=O)c2cccs2)c2ccccc12 -28%
Cc1cccc(C2CC(c3ccc(Cl)cc3)Nc3nc(N)nn32)c1 (centres undefined) 23.9%
CCOC(=O)CN1CC23C=CC(O2)C(C(=O)Nc2ccc(C(C)=O)cc2)C3C1=O (centres undefined) 2.56%
CCCSc1nnc(N2C(=O)CC(c3ccsc3)C3=C2CCCC3=O)s1 (centres undefined) -7.41%
O=C(CN1CCN(Cc2ccc(F)cc2Cl)C1=O)NCCCN1CCOCC1 8.75%
CN(C)CCCN1C(=O)CSC1c1ccccc1 (centres undefined) -1.53%
COC(=O)Cn1c(=O)c2c(nc3n2CC(C)CN3c2ccc(C)c(C)c2)n(C)c1=O (centres undefined) 0.135%
CCCSC1=C(C#N)C(c2cc(OC)ccc2OC)CC(=O)N1 (centres undefined) -3.12%
O=C(Nc1ccc(CN2CCOCC2)cc1)c1cc2ccccn2n1 7.87%
CCN(CC)CCn1c(=N)n(CCO)c2ccccc21 1.18%
CCN(CCCNS(=O)(=O)c1ccc2c(c1)oc(=O)n2C)c1cccc(C)c1 -10.2%
COc1ccc(OC)c(C2=NOC(C(=O)Nc3c(C)n(C)n(-c4ccccc4)c3=O)C2)c1 (centres undefined) -24%
O=C(Cn1cc2c(n1)CCCCC2)N1CCc2ccccc2C1 10.6%
Cn1c(=O)c2c(nc(SCCCC#N)n2Cc2c(F)cccc2Cl)n(C)c1=O 5.36%
CCN1CCN(Cc2ccc(NC(=O)Nc3ccccc3)cc2)CC1 -11.3%
CCOC(=O)N1CCN(Cc2nc3c(c(=O)n(C)c(=O)n3C)n2Cc2ccccc2)CC1 -4.35%
COCCCNC(=O)Cn1cc2c(n1)CCC(C)C2 (centres undefined) 5.27%
C=CCc1ccccc1OCCCCN1CCCC1 -3.4%
COc1ccc(OCC(=O)N2CC3(C)CC2CC(C)(C)C3)cc1 (centres undefined) -0.89%
O=C1c2ccccc2C(Nc2ccc(-c3nc4ccccc4[nH]3)cc2)N1Cc1ccco1 (centres undefined) 4.04%
CCCNc1nc(N2CCOCC2)nc(N2CCOCC2)n1 2.38%
COCCn1c(SCC(=O)Nc2ccc3c(c2)OCCO3)nc2c(c1=O)SC(C)C2 (centres undefined) -5.1%
CCOC(=O)Cn1ncc(-c2ccccc2)c1N -2.13%
O=C(O)C1CC(=O)N(CCOc2ccccc2)C1 (centres undefined) 3.82%
Cc1ccc(-n2c3c(cc(C(=O)NCCCN4CCOCC4)c2=O)C(=O)CC(C)(C)C3)cc1 -4.07%
CCOC(=O)C1CCN(Cc2ccc(OC)c(C)c2OC)CC1 2.96%
COc1ccc(C(C)N2CC34C=CC(O3)C(C(=O)OCC(C)C)C4C2=O)cc1 (centres undefined) -7.06%
Cc1c(NC(=O)C2CCCCN2S(=O)(=O)c2ccc(Cl)cc2)c(=O)n(-c2ccccc2)n1C (centres undefined) -1.4%
CC(C)(NC(=O)N1CCCC1)c1cccc(C(C)(C)NC(=O)N2CCCC2)c1 3.39%
CC(C)NC(=O)c1ccc2c(c1)nnn2C -12.3%
Cc1ccc(C(=O)CC2(O)C(=O)N(C)c3ccc(Br)cc32)c(C)c1 (centres undefined) 9.8%
Cc1ccc(NC(=O)CN(c2ccc3c(c2)OCO3)S(=O)(=O)c2c(C)n[nH]c2C)cc1 -19.2%
COc1ccc(N2CCN(Cc3nc4c(c(=O)n(C)c(=O)n4C)n3Cc3ccccc3C)CC2)cc1 -24.9%
CN(C(=O)c1ccco1)c1nnc(C23CC4CC(CC(C4)C2)C3)s1 -8.94%
CCCC(=O)C1=C(N(C)c2ccccc2)CC(C)(C)C(C(=O)OC)C1=O (centres undefined) -2.86%
